Source: PubChem BioAssay (Johns Hopkins Ion Channel Center)
KCNQ1 act: potentiators or activators of human KCNQ1 potassium channel | AID 2648 | P51787 | B-score at 10 µM | CHO-K1 KCNQ1, thallium flux FluxOR fluorescence; stronger effect = higher value | 0.35% of 310,000 active;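 active = fluorescence ratio B-score, a plate-corrected score, at least three library SD, with initial intensity B-score within 5 SD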
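Assay system: stable KCNQ1 CHO-K1 line; medium: assay buffer, equal DMSO in all wells; timing: 90 min dye loading and 20 min compound exposure, both at room temperature; technique: kinetic FluxOR thallium fluorescence, 10-s 1-Hz baseline, 110-s post-stimulus read; read-out basis: B score of baseline-normalized fluorescence ratio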
KCNK3 block: human KCNK3 channel inhibition, primary screen | O14649 | CHO-KCNK3 thallium flux, FluxOR fluorescence; stronger effect = lower value | B-score at 10 µM | 0.84% of 340,000 active;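 active = B-score under library mean minus 4 SD, starting fluorescence ratio at most library mean plus 5 SD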;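 also: more negative B-score means stronger inhibition of thallium flux through KCNK3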
hERG protect: compounds protecting human hERG from proarrhythmic drug block; Q12809; CHO-hERG, FluxOR thallium flux, dofetilide IC70 present; 0.51% of 310,000 active; activation (rescue from dofetilide block), less the hit threshold, % at 10 µM;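 active = activation above the mean of controls blocked by dofetilide plus 5 SD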;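 also: thallium influx through hERG after potassium depolarization seen as dye fluorescence rise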
KCNK9 inh: inhibitors of human KCNK9 two-pore domain potassium channel; B-score at 10 µM; HEK293 KCNK9, FluxOR thallium flux fluorescence; stronger effect = lower value; Q9NPC2; 1.2% of 310,000 active;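 active = ratio B-score over 3 SD below the library mean, with starting fluorescence within 5 SD of its mean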;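 also: negative B-score means less thallium flux so channel inhibition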
KCNQ1 inh: blocks the human KCNQ1 potassium channel. P51787. CHO-K1 KCNQ1, FluxOR thallium flux fluorescence; stronger effect = higher value. B-score at 10 µM. 1.3% of 310,000 active. AID 2642;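 active = compounds whose thallium flux B-score, printed positive for inhibition, exceeds three library SD while starting fluorescence stays within three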;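 also: channel opened by potassium depolarization with thallium stimulus after 20 min compound exposure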
KCNK9 inh conf: confirmation of human KCNK9 potassium channel inhibitors. shares compounds with KCNK9 inh. 43% of 4,900 active. inhibition, % at 10 µM. HEK293 KCNK9 cells, FluxOR thallium flux fluorescence;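 active = thallium signal inhibited by more than 5 SD of the compound-free buffer control wells, on both duplicate plates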;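 also: 0% = assay buffer control wells without compound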
Kir2-1 spec: tests whether KCNK9 modulators also affect mouse Kir2.1 | inhibition, % at 10 µM | Kir2.1 cells, FluxOR thallium flux fluorescence | shares compounds with KCNK9 inh | 4% of 4,900 active | AID 492993;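 active = thallium signal drop more than 5 SD beyond the mean of the no-compound control wells, seen in both duplicate plates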;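 also: signal is fluorescence rise after thallium addition divided by baseline fluorescence; plate controls were assay buffer only for no effect and full block by chlorpromazine control for full effect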
KCNK9 uninduced: second counter-screen for KCNK9 modulators: effect in non-induced cells | shares compounds with KCNK9 inh | non-induced KCNK9-HEK293, FluxOR thallium flux | inhibition, % at 10 µM | 40% of 4,900 active | AID 492997;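 active = thallium signal drop beyond 5 SD of the untreated control mean, on both duplicate plates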;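 also: plate controls were buffer only IC0 wells for no effect and SID17386958 at its maximal inhibitory level for full effect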
KCNK3 confirm: confirmation of human KCNK3 two-pore domain potassium channel inhibitors | shares compounds with KCNK3 block | CHO-KCNK3 thallium flux, FluxOR fluorescence; 0% buffer, 100% carvedilol maximal block | ratio percent of control, % at 10 µM | 99% of 2,400 active;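 active = ratio percent of control, averaged over triplicates, above buffer control mean plus 5 SD, cut at about 64% in these data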;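 also: ratio is the fluorescence rise from min to max over baseline after thallium stimulus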
KCNK3 noninduced: counter-screen for KCNK3 inhibitors: effect in non-induced cells; 40% of 2,400 active; thallium flux ratio (lower = more inhibition) at 10 µM; shares compounds with KCNK3 block; non-induced KCNK3 parental cells, FluxOR thallium flux; stronger effect = lower value; AID 651747;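 active = thallium flux ratio, averaged over three wells, more than 5 SD below the buffer control mean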;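 also: host cells are CHO cells without KCNK3 induction; ratio is peak minus trough fluorescence over baseline then normalized to buffer controls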
Active calls of the source: *; i = inactive; / = no result given. In the library only some 3.1% were active in any assay of this set; here they are far more common.

SMILES	KCNQ1 act	KCNK3 block	hERG protect	KCNK9 inh	KCNQ1 inh	KCNK9 inh conf	Kir2-1 spec	KCNK9 uninduced	KCNK3 confirm	KCNK3 noninduced
COc1ccccc1NC(=O)c1ccc(NC(=O)CN(C)Cc2ccccc2F)cc1	i	-11*	-21	-9.1*	i	36%*	i	i	97*	i
O=c1/c(=C\c2ccc(O)cc2)sc2n1C(c1ccccc1)C(c1ccccc1)=NN=2 (stereo not drawn)	i	i	-20	-13*	i	56%*	i	52%*	132*	0.15*
Cc1ccc(S(=O)(=O)N/N=C/c2cccc(OC3CSC3)c2)cc1	i	i	-8	i	i	/	/	/	/	/
COCCNC(C(=O)Nc1cc(Cl)cc(Cl)c1)c1ccccc1 (stereo not drawn)	i	-9.2*	-10	-12*	i	44%*	i	40%*	103*	i
Cc1ccc(C(=O)Nc2cccc(NC(=O)c3ccc(C)cc3)n2)cc1	i	i	-6	i	i	/	/	/	/	/
Cc1ccc(CNS(=O)(=O)c2ccc(F)c(F)c2)n1C	i	i	-5	i	i	/	/	/	/	/
CC(=O)NC(=S)Nc1ccccc1N1CCCCC1	i	i	-4	i	i	/	/	/	/	/
CCN(CC)C(=O)C1CCCN(c2ccc([N+](=O)[O-])cc2/C=N/NC(=O)c2cccc(Br)c2)C1 (stereo not drawn)	i	i	-8	-12*	i	42%*	i	32%*	134*	0.13*
COCCN=c1scc(-c2cc(OC)ccc2OC)n1/N=C/c1c[nH]c2ccccc12	i	i	-14	i	i	i	i	i	/	/
CCOCCCn1c(=NC(=O)c2cccs2)c(C#N)cc2c(=O)n3ccccc3nc21	i	i	-15	i	i	/	/	/	/	/
C=CCn1c(SCC(=O)Nc2ccccc2)nc2scc(-c3cccs3)c2c1=O	i	-9.5*	-5	-11*	i	35%*	i	34%*	114*	i
CCOC(=O)/C(C(=O)Nc1ccccc1Cl)=C1/NC(C)(C)Cc2ccccc21	i	-9.1*	-7	-10*	i	38%*	i	40%*	116*	i
O=S(=O)(c1ccccc1)N1CCN=C1SCc1ccccc1Cl	i	-11*	-3	-9.7*	i	34%*	i	44%*	114*	i
COc1cccc(C2c3cc4c(cc3OC(C)(N3CCCC3)C2C)OCO4)c1O (stereo not drawn)	/	i	/	/	/	/	/	/	/	/
COC(=O)C1=C(C)N=C2SC(C#N)=C(N)N2C1c1ccc(OC)cc1 (stereo not drawn)	i	-10*	-6	-8.9*	i	50%*	i	i	112*	i
Cc1onc(-c2ccccc2Cl)c1C(=O)N(Cc1nc(-c2ccccc2)no1)C1CCCCC1	i	i	-10	-9.7*	i	30%*	i	32%*	90*	0.15*
O=C(c1ccco1)N1c2ccccc2Sc2ccccc21	i	-9.2*	-9	-9.4*	i	31%*	i	30%*	116*	i
Cc1ccc(S(=O)(=O)N2CCC(C(=O)NC3CCCC3)CC2)cc1Cl	i	i	-3	i	i	/	/	/	/	/
O=C(/C=C/c1cccc(C(F)(F)F)c1)Nc1cccc(C(F)(F)F)c1	i	-11*	-5	i	9*	i	i	i	107*	0.15*
Cc1cc(C)cc(Oc2ncnc3c2ncn3Cc2c(Cl)cccc2Cl)c1	i	i	1	i	i	i	i	i	/	/
O=C(NC(CC(=O)N1CCN(c2ccccc2O)CC1)c1ccccc1)c1ccccc1Cl (stereo not drawn)	/	i	/	/	/	/	/	/	/	/
